Laboratory results published in paper PMC2697266 (Nature, 2009).

Tests used:
[1] = 15N NMR relaxation, rotational correlation time; format: physicochemical; conditions: 15N R2/R1 ratios, pH 7.0, 25°C; estimated
Method in brief: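 0.2-0.5 mM uniformly 15N-labeled JARID1A PHD3 (bacterial His6-SUMO fusion, cleaved, purified by Ni-NTA and gel filtration), free or with unlabeled H3 1-9 K4me3 peptide. R1 and R2 measured with standard pulse sequences at 25°C, 800 MHz with cryoprobe; correlation time estimated from R2/R1 ratios.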

[2] = system: JARID1APHD1 (the first PHD finger of JARID1A); assay: Biotinylated histone peptide pull-down, JARID1APHD1; format: binding, human; conditions: 50mM Tris pH 7.5, 150mM NaCl; qualitative
Method in brief: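 Biotinylated histone peptides were bound to recombinant PHD protein and captured on avidin beads. Beads were washed extensively in 50mM Tris pH 7.5, 150mM NaCl (250mM for stringent washes), 0.05% NP-40, 0.3mg/ml BSA and 1mM DTT; bound protein was then assessed.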

| Substance | rotational correlation time [1] [ns] | interaction with JARID1APHD1 in peptide pull-down [2] |
| --- | --- | --- |
| JARID1APHD3: C-terminal PHD finger of JARID1A (amino acids 1601-1660) (EESDDENAVCAAQNCQRPCKDKVDWVQCDGGCDEWFHQVCVGVSPEMAENEDYICINCAK; left off: GST, end not stated, kept) | 3.5 |  |
| H3K4me0: unmodified H3K4 histone peptide |  | interacted |
